Experimental data as given in PMC6645473 (ACS Omega, 2018).
Where no end group is shown, it is not given here. [ ]: non-standard residue; d: D form. Nle = CCCC[C@H](N)C(=O)O; Nva = CCC[C@H](N)C(=O)O; Aib = CC(C)(N)C(=O)O

System: Aβ1–42 toxicity in PC-12 cells
Assay: MTT cell viability assay, Aβ1–42 co-incubated with tetrapeptides
Format: cell-based
Details: calculated from OD570 of MTT assay in PC-12 cells
In short: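 PC-12 cells were grown in F-12K with 5% FBS and 10% horse serum and used at 70% confluence. For the assay, medium was switched to F-12K with 10% FBS, and cells were seeded at 17 000/well overnight. Monomerized Aβ1–42 was added with test peptide (DMSO stock diluted in PBS; 1:1, 1:5, 1:10) for 6 h. MTT was then added for 4 h, followed by DMSO solubilization and OD570. Inhibition % = 100×(OD peptide+Aβ − OD Aβ)/(OD control − OD Aβ).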

| Substance | inhibition (%) of Aβ1–42 (2 μM) (test peptide 2 μM) | inhibition (%) of Aβ1–42 (2 μM) (test peptide 10 μM) | inhibition (%) of Aβ1–42 (2 μM) (test peptide 20 μM) |
| --- | --- | --- | --- |
| V[dV]IA [compound 12] | 0% | 0% | 0% |
| Pro-Val-Ile-Ala [compound 9] | 0% | 0% | 0% |
| VV[dP]A [compound 32] | 27.0% | 26.0% | 21.0% |
| Val-Val-Val-Ala [compound 31] | 0% | 0% | 3.0% |
| [Aib]VIA [compound 10] | 1.0% | 9.0% | 13.0% |
| V[dF]IA [compound 21] | 0% | 5.0% | 0% |
| Pro-Pro-Ile-Ala [compound 25] | 14.0% | 39.0% | 90.0% |
| Val-Val-Ile-Leu [compound 41] | 0% | 0% | 0% |
| VV[dL]A [compound 28] | 0% | 2.0% | 10.0% |
| [dP]VIA [compound 8] | 5.0% | 9.0% | 4.0% |
| V[dL]IA [compound 14] | 5.0% | 0% | 1.0% |
| Val-Val-Leu-Ala [compound 29] | 10.0% | 0% | 0% |
| VV[dV]A [compound 30] | 0% | 0% | 0% |
| [Nva]VIA [compound 11] | 0% | 0% | 0% |
| Val-Val-Phe-Ala [compound 36] | 0% | 0% | 0% |
| Ile-Val-Ile-Ala [compound 7] | 0% | 3.0% | 2.0% |
| VV[Nle]A [compound 38] | 0% | 0% | 0% |
| VV[dA]A [compound 27] | 0% | 0% | 11.0% |
| Val-Val-Ile-Ile [compound 42] | 24.0% | 27.0% | 29.0% |
| VV[dF]A [compound 35] | 4.0% | 10.0% | 9.0% |
| VVI[dA] [compound 39] | 0% | – | 4.0% |
